Data from ChEMBL document CHEMBL1155447 (J Med Chem, 2010).
Each block holds one molecule with its values, some of them ahead of it.

How the values were obtained:
[1] = biological target: T1, Steroid 17-alpha-hydroxylase/17,20 lyase (Homo sapiens, UniProt P05093); assay: Inhibition of human CYP17 expressed in Escherichia coli at 2.5 uM
T1 sequence (P05093 whole entry): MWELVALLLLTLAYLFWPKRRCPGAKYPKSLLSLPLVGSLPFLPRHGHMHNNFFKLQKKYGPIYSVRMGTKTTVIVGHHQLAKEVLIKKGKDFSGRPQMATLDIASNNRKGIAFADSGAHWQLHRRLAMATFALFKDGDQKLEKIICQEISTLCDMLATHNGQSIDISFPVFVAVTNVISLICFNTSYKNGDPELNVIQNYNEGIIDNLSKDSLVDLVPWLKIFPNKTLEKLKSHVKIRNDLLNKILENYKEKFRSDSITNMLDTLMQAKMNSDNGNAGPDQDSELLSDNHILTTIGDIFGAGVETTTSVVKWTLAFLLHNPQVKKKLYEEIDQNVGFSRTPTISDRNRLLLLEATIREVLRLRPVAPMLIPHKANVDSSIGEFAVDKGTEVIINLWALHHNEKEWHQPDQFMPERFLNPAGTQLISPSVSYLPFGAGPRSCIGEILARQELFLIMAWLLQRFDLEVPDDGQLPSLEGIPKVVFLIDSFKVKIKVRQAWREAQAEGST

Aromatase [2] = biological target: T2, Aromatase (Homo sapiens, UniProt P11511)
T2 sequence (P11511 whole entry): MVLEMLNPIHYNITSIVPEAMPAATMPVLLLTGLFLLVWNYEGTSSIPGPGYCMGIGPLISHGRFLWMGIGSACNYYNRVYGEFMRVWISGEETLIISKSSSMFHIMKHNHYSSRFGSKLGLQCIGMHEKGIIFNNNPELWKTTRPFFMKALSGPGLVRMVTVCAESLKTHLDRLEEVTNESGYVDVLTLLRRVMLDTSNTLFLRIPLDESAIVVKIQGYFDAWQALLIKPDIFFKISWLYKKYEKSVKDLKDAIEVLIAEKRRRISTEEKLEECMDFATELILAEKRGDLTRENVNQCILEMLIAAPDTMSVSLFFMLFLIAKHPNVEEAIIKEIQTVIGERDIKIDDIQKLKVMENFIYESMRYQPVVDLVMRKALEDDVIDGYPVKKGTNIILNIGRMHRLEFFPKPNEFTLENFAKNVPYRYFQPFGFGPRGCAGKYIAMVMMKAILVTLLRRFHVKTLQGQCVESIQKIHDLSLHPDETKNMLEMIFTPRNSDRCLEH

[3] = biological target: T1, Steroid 17-alpha-hydroxylase/17,20 lyase; assay: Inhibition of human CYP17 expressed in Escherichia coli
Aromatase [4] = biological target: T2, Aromatase; assay: Inhibition of aromatase from human placental microsomes at 10 uM
Method in brief: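 Human placental microsomes were incubated with 1β[3H]androstenedione (500 nM) as substrate. Aromatization was quantified by measuring the tritiated water formed, and results are reported as % inhibition at 10 μM test concentration. Fadrozole served as the positive control.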

SMILES: O=c1c2ccccc2oc2c(Cn3ccnc3)cccc12
inhibition at 2.5 µM [1]: 17%
IC50 (Aromatase [2]): 17 nM

SMILES: O=c1c2ccccc2sc2c(Cn3ccnc3)cccc12
inhibition at 2.5 µM [1]: 28%
IC50 (Aromatase [2]): 3.98 nM

SMILES: CC(=O)N1CCN(c2ccc(OCC3COC(Cn4ccnc4)(c4ccc(Cl)cc4Cl)O3)cc2)CC1 (stereo not given) [KETOCONAZOLE]
inhibition at 10 µM (Aromatase [4]): 17.7%

SMILES: O=[N+]([O-])c1ccc(Cn2ccnc2)c(Oc2ccccc2)c1
IC50 (Aromatase [2]): 11.4 nM

SMILES: c1ccc(Oc2ccccc2Cn2ccnc2)cc1
inhibition at 2.5 µM [1]: 8%
IC50 (Aromatase [2]): 389 nM

More lines, in order of falling IC50 (Aromatase [2]), values ahead:

inhibition at 2.5 µM [1]: 11%
IC50 (Aromatase [2]): 7900 nM
SMILES: O=c1c2ccccc2oc2ccc(Cn3ccnc3)cc12

inhibition at 2.5 µM [1]: 9%
IC50 (Aromatase [2]): 1900 nM
SMILES: O=c1c2ccccc2oc2c(Cn3ccnc3)c([N+](=O)[O-])ccc12

IC50 [3]: 880 nM
IC50 (Aromatase [2]): 150 nM
SMILES: O=c1c2ccccc2oc2cccc(Cn3ccnc3)c12

IC50 (Aromatase [2]): 101 nM
SMILES: O=c1c2cccnc2oc2c(Cn3ccnc3)ccc([N+](=O)[O-])c12

IC50 (Aromatase [2]): 53 nM
SMILES: O=c1c2ccccc2oc2c(Cn3ccnc3)cc([N+](=O)[O-])cc12

inhibition at 2.5 µM [1]: 5%
IC50 (Aromatase [2]): 16.5 nM
SMILES: O=c1c2ccccc2sc2c(Cn3ccnc3)ccc([N+](=O)[O-])c12

inhibition at 2.5 µM [1]: 17%
IC50 (Aromatase [2]): 5.59 nM
SMILES: O=[N+]([O-])c1ccc(Cn2ccnc2)c(Sc2ccccc2)c1
